From ChEMBL document CHEMBL5715938, “The protein kinase Cbeta-selective inhibitor, Enzastaurin (LY317615.HCl), suppresses signaling through the AKT pathway, induces apoptosis, and suppresses growth of human colon cancer and glioblastoma xenografts” (Cancer Res, 2005)
Activity calls are given as the source filed them. The calls are words filed in the database; no cut-off is given here.

Legend:
[1] = molecular target: Protein kinase C epsilon type (Homo sapiens, UniProt Q02156); experiment: Inhibition of recombinant human PKCepsilon using myelin basic protein as substrate incubated for 60 mins in presence of […] and ATP by microbeta scintillation counter analysis
Procedure, shortened: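 Recombinant human PKCε at 719 pmol/L. Myelin basic protein substrate at 0.25 mg/mL. 30 µmol/L ATP plus 32P-ATP. Started with enzyme, 60 min at room temperature, H3PO4 quench. Phosphocellulose filter capture, scintillation counting. 10-point series 1–2,000 nmol/L. IC50 from three-variable logistic fit.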

U-87 MG [2] = experiment: Antiproliferative activity against human U-87 MG cells assessed as reduction in cell growth upto 10 uM measured after 6 days by propidium iodide staining based analysis; type: functional; details: U-87MG ATCC, time 6.0 day
Procedure, shortened: (§1)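 ATCC-sourced lines grown without antibiotics; 1,000 cells/well in 1% FBS medium, refed ±drug on days 1 and 4 over a 6-day course. On day 7, propidium iodide (10 μg/mL in D-PBS) read after 30 min for nonviable cells, plate frozen at -80°C 2 h, thawed and reread; proliferative index = postfreeze minus prefreeze signal.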

PC-3 = experiment: Antiproliferative activity against human PC-3 cells assessed as reduction in cell growth upto 10 uM measured after 6 days by propidium iodide staining based analysis; type: functional; details: time 6.0 day; procedure, shortened: as §1
Malme-3M = experiment: Antiproliferative activity against human Malme-3M cells assessed as reduction in cell growth upto 10 uM measured after 6 days by propidium iodide staining based analysis; type: functional; details: time 6.0 day; procedure, shortened: as §1
OVCAR-5 = experiment: Antiproliferative activity against human OVCAR-5 cells assessed as reduction in cell growth upto 10 uM measured after 6 days by propidium iodide staining based analysis; type: functional; details: time 6.0 day; procedure, shortened: as §1
786-0 = experiment: Antiproliferative activity against human 786-0 cells assessed as reduction in cell growth upto 10 uM measured after 6 days by propidium iodide staining based analysis; type: functional; details: time 6.0 day; procedure, shortened: as §1
HCT-116 [3] = experiment: Induction of apoptosis in human HCT-116 cells assessed as increase in oligonucleosomal fragmentation at 1 to 4 micromol/L incubated for 48 hrs by ELISA method; type: functional, cell-based; details: dose 1-4 µmol/L
Procedure, shortened: (§2)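 Oligonucleosomal fragmentation by Cell Death Detection ELISA-plus; 5,000 cells/well in 1% FBS medium, treated 48 h (range studied 0.1–10 μmol/L); absorbance normalized to control-treated cells to give nucleosomal enrichment factor.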

U-87 MG [4] = experiment: Induction of apoptosis in human U-87 MG cells assessed as increase in oligonucleosomal fragmentation at 1 to 4 micromol/L incubated for 48 hrs by ELISA method; type: functional, cell-based; details: U-87MG ATCC, dose 1-4 µmol/L; procedure, shortened: as §2
HCT-116 [5] = experiment: Induction of apoptosis in human HCT-116 cells assessed as increase in apoptotic cells in sub-G0-G1 fraction at 0.3 to 4 micromol/L incubated for 72 hrs by TUNEL staining based analysis; type: functional, cell-based; details: dose 0.3-4 µmol/L
[6] = molecular target: Protein kinase C alpha type (Homo sapiens) (UniProt P17252); experiment: Inhibition of PKCalpha (unknown origin) at 1 micromol/L relative to control; details: dose 1.0 µmol/L
Procedure, shortened: (§3)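 Commercial kinase profiler panel run to the provider's protocol, with the compound tested at 1 µmol/L. Activity is expressed as percent of kinase activity without compound.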

[7] = molecular target: Protein kinase C theta type (Homo sapiens) (UniProt Q04759); experiment: Inhibition of PKCteta (unknown origin) at 1 micromol/L relative to control; details: dose 1.0 µmol/L; procedure, shortened: as §3
[8] = molecular target: Protein kinase C zeta type (Homo sapiens) (UniProt Q05513); experiment: Inhibition of PKCzeta (unknown origin) at 1 micromol/L relative to control; details: dose 1.0 µmol/L; procedure, shortened: as §3
[9] = molecular target: Protein kinase C epsilon type (Homo sapiens) (UniProt Q02156); experiment: Inhibition of PKCepsilon (unknown origin) at 1 micromol/L relative to control; details: dose 1.0 µmol/L; procedure, shortened: as §3
[10] = molecular target: Dual specificity mitogen-activated protein kinase kinase 6 (Homo sapiens) (UniProt P52564); experiment: Inhibition of MKK6 (unknown origin) at 1 micromol/L relative to control; details: dose 1.0 µmol/L; procedure, shortened: as §3
[11] = molecular target: RAC-beta serine/threonine-protein kinase (Homo sapiens) (UniProt P31751); experiment: Inhibition of PKBbeta (unknown origin) at 1 micromol/L relative to control; details: dose 1.0 µmol/L; procedure, shortened: as §3
Homo sapiens = species on record: Homo sapiens; experiment: Inhibition of p70S6K (unknown origin) at 1 micromol/L relative to control; details: dose 1.0 µmol/L; procedure, shortened: as §3
[12] = molecular target: Proto-oncogene tyrosine-protein kinase Src (Homo sapiens) (UniProt P12931); experiment: Inhibition of c-SRC (unknown origin) at 1 micromol/L relative to control; details: dose 1.0 µmol/L; procedure, shortened: as §3
U-87 MG [13] = experiment: Inhibition of ERK in human U-87 MG cells at 1 micromol/L measured upto 4 hrs by Western blotting analysis; type: cell-based; details: dose 1.0 µmol/L
Procedure, shortened: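 Cultured tumor cells treated with 1 μmol/L drug; lysates in cell extraction buffer with protease inhibitors, western blotted with phospho-specific antibodies (pGSK3β Ser9, pAKT Thr308, phospho-ERK) alongside total GSK3β/AKT.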

HCT-116 [14] = experiment: Inhibition of ribosomal protein S6 phosphorylation at serine 240/244 residue in human HCT-116 cells at 1 micromol/L upto 4 hrs by Western blotting analysis; type: cell-based; details: dose 1.0 µmol/L
Procedure, shortened: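 HCT116 cells from ATCC were grown in FBS-containing medium without antibiotics. They were lysed in cell extraction buffer with protease inhibitor cocktails, and protein was measured by DC assay. Western blotting used phospho-S6 Ser240/244 and total S6 ribosomal protein antibodies.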

[15] = Plasma concentration in athymic nude mouse xenografted with human HCT-116 cells at 75 mg/kg, po administered twice daily measured after 30 mins by LC-MS analysis; type: ADME, organism-based
Procedure, shortened: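 Female athymic nude mice, 6–8 weeks old, received 5 million HCT116 cells s.c. in the flank in 1:1 serum-free medium and matrigel (n = 9 per group). Dosing began at a group mean tumor volume of 100 mm³: 75 mg/kg twice daily by gavage, suspended in 10% acacia in water. Plasma was taken on days 1 and 21 at 0.5–12 h post-dose and measured by LC-MS/MS.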

[16] = Drug concentration in athymic nude mouse plasma xenografted with human HCT-116 cells at 75 mg/kg, po administered twice daily measured after 8 to 12 hrs by LC-MS analysis; type: ADME, organism-based; details: in vivo, time 8-12 hrs
Procedure, shortened: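 HCT116-bearing nude mice given 75 mg/kg twice daily by gavage; plasma collected on day 1 and day 21 at 0.5, 1, 2, 4, 8 and 12 h after dose; drug quantified by LC-MS/MS.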

HCT-116 [17] = experiment: Antitumor activity against human HCT-116 cells xenografted in athymic nude mouse assessed as reduction in GSK3beta phosphorylation at serine 9 residue at 75 mg/kg, po administered twice daily measured after 12 hrs by Western blotting analysis; type: functional, organism-based
HCT-116 [18] = experiment: Antitumor activity against human HCT-116 cells xenografted in athymic nude mouse assessed as reduction in GSK3beta phosphorylation at serine 9 residue at 75 mg/kg, po administered twice daily measured after 30 mins by ELISA method relative to control; type: functional; parameters: scale not given: the % may be the effect or the level left; details: 0.5 h
Procedure, shortened: (§4)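 HCT116-bearing nude mice, 75 mg/kg by gavage; tumors and PBMCs harvested 0.5, 2, 4, 8 h post-dose, n = 5 per time point. PBMCs from five mice pooled via CPT tube. Lysates assayed by pGSK3β Ser9 immunometric ELISA (tumor 400–600 μg, PBMC 50–100 μg protein/well); percent of vehicle control, Dunnett/ANOVA.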

HCT-116 [19] = experiment: Antitumor activity against human HCT-116 cells xenografted in athymic nude mouse assessed as reduction in GSK3beta phosphorylation at serine 9 residue at 75 mg/kg, po administered twice daily measured after 2 to 4 hrs by ELISA method relative to control; type: functional; parameters: scale not given: the % may be the effect or the level left; details: time 2-4 hrs; procedure, shortened: as §4

Dual specificity mitogen-activated protein kinase kinase 6 (Homo sapiens), sequence (P52564 whole entry): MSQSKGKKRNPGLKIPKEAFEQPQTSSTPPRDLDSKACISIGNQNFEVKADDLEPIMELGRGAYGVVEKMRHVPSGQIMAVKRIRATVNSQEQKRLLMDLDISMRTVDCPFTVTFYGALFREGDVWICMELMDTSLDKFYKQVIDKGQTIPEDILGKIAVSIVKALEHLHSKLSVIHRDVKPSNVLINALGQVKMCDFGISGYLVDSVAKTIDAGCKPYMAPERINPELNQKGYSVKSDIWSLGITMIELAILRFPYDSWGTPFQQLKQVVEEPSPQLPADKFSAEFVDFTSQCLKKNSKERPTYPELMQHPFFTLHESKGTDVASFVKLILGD
RAC-beta serine/threonine-protein kinase (Homo sapiens), sequence (P31751 whole entry): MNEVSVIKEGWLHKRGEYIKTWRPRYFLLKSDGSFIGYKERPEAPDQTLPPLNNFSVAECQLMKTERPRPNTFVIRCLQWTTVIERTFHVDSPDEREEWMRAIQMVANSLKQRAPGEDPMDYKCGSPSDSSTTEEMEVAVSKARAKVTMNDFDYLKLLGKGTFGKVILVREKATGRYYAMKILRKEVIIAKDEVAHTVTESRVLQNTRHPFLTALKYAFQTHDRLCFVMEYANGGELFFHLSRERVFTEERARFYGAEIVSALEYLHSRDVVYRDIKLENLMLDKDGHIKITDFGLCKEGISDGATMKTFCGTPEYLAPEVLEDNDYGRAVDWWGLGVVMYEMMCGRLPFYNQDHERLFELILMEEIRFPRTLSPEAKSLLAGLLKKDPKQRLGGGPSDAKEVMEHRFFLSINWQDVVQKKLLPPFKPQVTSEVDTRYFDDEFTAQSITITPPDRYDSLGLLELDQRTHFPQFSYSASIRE
Protein kinase C zeta type (Homo sapiens), sequence (Q05513 whole entry): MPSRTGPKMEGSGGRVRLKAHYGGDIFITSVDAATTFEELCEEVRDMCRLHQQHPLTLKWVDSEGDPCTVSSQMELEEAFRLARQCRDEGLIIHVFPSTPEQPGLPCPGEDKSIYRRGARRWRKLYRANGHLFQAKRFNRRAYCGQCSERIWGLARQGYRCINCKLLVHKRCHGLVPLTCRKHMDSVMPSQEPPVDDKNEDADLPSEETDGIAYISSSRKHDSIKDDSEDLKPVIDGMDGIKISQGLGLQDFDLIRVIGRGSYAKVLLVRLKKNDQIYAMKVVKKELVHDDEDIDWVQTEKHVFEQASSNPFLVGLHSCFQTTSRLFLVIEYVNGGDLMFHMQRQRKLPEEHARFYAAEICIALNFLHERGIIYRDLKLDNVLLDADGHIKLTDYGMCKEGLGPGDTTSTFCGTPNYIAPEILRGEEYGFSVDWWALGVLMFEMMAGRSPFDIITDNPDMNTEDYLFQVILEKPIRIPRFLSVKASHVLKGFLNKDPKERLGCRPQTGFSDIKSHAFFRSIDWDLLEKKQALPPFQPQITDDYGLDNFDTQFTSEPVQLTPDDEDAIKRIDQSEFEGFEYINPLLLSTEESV
Proto-oncogene tyrosine-protein kinase Src (Homo sapiens), sequence (P12931 2-536 limits assumed): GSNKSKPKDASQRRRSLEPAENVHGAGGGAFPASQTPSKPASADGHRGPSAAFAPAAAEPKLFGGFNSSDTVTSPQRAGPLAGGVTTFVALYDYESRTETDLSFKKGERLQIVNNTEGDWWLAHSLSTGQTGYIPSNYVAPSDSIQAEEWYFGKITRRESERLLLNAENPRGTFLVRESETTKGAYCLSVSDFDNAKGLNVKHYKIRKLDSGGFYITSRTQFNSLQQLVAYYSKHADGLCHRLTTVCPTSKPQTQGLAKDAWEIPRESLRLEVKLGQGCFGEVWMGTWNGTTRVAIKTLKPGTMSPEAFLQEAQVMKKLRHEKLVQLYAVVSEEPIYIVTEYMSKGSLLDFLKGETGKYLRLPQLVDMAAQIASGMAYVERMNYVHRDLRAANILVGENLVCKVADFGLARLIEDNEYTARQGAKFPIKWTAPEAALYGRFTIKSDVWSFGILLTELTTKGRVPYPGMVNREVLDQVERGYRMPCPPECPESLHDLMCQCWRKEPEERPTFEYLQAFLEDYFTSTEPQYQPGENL
Protein kinase C theta type (Homo sapiens), sequence (Q04759 whole entry, looked up): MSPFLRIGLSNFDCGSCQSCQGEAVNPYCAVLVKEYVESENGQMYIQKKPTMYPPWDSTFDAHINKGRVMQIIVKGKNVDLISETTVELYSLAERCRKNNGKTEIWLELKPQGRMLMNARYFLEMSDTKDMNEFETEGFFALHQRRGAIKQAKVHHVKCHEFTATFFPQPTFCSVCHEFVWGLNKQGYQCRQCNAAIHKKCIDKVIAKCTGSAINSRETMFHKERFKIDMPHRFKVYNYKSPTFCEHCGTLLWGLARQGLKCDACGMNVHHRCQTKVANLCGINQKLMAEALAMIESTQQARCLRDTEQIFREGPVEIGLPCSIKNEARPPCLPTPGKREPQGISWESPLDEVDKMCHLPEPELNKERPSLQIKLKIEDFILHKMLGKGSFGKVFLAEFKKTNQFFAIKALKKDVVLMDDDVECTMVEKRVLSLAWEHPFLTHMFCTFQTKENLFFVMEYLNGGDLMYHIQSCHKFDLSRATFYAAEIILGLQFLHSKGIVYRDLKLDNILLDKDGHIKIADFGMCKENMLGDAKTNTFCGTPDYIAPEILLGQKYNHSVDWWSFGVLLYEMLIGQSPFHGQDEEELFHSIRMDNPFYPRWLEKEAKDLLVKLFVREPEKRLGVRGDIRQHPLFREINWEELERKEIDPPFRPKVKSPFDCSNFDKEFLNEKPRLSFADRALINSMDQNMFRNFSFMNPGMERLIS
Protein kinase C epsilon type, sequence (Q02156 whole entry): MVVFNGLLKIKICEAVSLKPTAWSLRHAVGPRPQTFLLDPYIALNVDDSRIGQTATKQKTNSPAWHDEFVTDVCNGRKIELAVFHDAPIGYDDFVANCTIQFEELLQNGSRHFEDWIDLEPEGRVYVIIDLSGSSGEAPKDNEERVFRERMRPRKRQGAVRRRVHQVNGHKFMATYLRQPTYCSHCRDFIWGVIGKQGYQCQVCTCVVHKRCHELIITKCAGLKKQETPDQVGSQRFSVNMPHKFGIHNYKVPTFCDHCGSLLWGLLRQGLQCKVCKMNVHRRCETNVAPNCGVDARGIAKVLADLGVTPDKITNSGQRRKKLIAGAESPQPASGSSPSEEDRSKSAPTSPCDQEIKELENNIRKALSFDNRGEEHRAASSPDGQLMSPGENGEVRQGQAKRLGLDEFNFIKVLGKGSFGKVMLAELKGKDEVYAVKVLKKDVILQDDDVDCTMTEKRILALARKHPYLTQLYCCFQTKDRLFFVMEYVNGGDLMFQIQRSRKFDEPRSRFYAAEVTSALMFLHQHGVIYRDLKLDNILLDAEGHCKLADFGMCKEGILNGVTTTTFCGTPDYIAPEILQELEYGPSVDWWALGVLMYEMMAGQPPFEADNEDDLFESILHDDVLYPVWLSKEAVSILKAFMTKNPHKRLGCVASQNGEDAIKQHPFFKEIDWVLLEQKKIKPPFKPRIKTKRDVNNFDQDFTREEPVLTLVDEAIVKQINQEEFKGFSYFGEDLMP
Protein kinase C epsilon type (Homo sapiens), sequence (Q02156 whole entry): as above

Compound: Cl.Cn1cc(C2=C(c3cn(C4CCN(Cc5ccccn5)CC4)c4ccccc34)C(=O)NC2=O)c2ccccc21 [ENZASTAURIN HYDROCHLORIDE]
- IC50 [1]: 110 nM
- Activity (U-87 MG [2]): Active
- Activity (PC-3): Active
- Activity (Malme-3M): inactive
- Activity (OVCAR-5): inactive
- Activity (786-0): inactive
- Activity (HCT-116 [3]): Active
- Activity (U-87 MG [4]): Active
- Activity (HCT-116 [5]): Active
- % control activity [6]: 23%
- % control activity [7]: 2%
- % control activity [8]: 47%
- % control activity [9]: 9%
- % control activity [10]: 99%
- % control activity [11]: 100%
- % control activity (Homo sapiens): 52%
- % control activity [12]: 101%
- inhibition (U-87 MG [13]): inactive
- inhibition (HCT-116 [14]): Active
- concentration at 0.5 h [15]: ~2000 nM
- Drug uptake [16]: Not Active
- Activity (HCT-116 [17]): inactive
- Activity (HCT-116 [18]): 50%
- Activity (HCT-116 [19]): >60%
